Data taken from ChEMBL document CHEMBL1123859, “Substituted arylmethyl phenyl ethers. 1. A novel series of 5-lipoxygenase inhibitors and leukotriene antagonists” (J Med Chem, 1987).

Legend:
Cavia porcellus [1] = species: Cavia porcellus; test: Percent inhibition of LTC4-induced contraction in guinea pig parenchymal strip test, at a concentration of 10 uM; type: functional
Outline: (§1)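 Guinea pig lung parenchymal strips were held in a tissue bath. Repeated 1 μM histamine challenges gave a control response used to normalize all later responses. Compounds were first checked at 30 μM alone for intrinsic activity. After preincubation (usually 5 min), strips were challenged with 0.2 nM LTC4. Inhibition of the contraction was scored, and 20% or less counted as ineffective.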

[2] = biological target: T1, Polyunsaturated fatty acid 5-lipoxygenase (Rattus norvegicus) (UniProt P12527); test: IC50 for inhibition of rat neutrophil 5-lipoxygenase (5-LO)
T1 sequence (whole entry): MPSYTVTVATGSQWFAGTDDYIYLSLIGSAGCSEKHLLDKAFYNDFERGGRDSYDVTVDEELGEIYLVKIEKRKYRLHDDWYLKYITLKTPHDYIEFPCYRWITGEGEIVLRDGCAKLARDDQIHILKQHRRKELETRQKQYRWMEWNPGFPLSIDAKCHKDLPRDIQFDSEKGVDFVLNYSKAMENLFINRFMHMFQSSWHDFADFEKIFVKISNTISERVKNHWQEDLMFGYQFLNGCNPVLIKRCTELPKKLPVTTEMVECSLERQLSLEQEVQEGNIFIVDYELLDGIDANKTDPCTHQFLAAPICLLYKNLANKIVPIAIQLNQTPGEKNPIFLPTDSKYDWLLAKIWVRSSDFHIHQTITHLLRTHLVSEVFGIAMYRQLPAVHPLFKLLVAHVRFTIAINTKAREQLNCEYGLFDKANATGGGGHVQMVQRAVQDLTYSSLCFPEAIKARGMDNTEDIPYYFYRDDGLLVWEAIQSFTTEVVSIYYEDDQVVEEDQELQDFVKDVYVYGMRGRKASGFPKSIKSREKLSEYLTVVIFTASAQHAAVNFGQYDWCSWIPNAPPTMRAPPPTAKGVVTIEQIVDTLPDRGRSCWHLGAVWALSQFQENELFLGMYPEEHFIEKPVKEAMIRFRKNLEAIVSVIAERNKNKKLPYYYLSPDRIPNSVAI

Cavia porcellus [3] = species: Cavia porcellus; test: Percent inhibition of LTC4-induced contraction in guinea pig parenchymal strip test, at a concentration of 30 uM; type: functional; outline: as §1
Cavia porcellus [4] = species: Cavia porcellus; test: Percent inhibition of LTC4-induced contraction in guinea pig parenchymal strip test, at a concentration of 12 uM; type: functional; outline: as §1
Cavia porcellus [5] = species: Cavia porcellus; test: Percent inhibition of LTC4-induced contraction in guinea pig parenchymal strip test, at a concentration of 40 uM; type: functional; outline: as §1
[6] = biological target: T2, Polyunsaturated fatty acid 5-lipoxygenase (Rattus norvegicus, UniProt P12527); test: Inhibition of rat neutrophil 5- Lipoxygenase (5-LO); conditions: read-out: I50
T2 sequence (P12527 whole entry): T1 sequence (whole entry)
Outline: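 Approximately 2 × 10^6 glycogen-elicited rat neutrophils in buffer were incubated for 3 min with 4 μM [14C]arachidonic acid and 0.8 μM calcium ionophore A23187. Net 5-HETE was taken as the cell-containing control minus the buffer-only blank. Each assay was run in triplicate.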

Cavia porcellus [7] = species: Cavia porcellus; test: Percent inhibition of LTC4-induced contraction in guinea pig parenchymal strip test, at a concentration of 15 uM; type: functional; outline: as §1
Cavia porcellus [8] = species: Cavia porcellus; test: Percent inhibition of LTC4-induced contraction in guinea pig parenchymal strip test, at a concentration of 3.6 uM; type: functional; outline: as §1
Cavia porcellus [9] = species: Cavia porcellus; test: Percent inhibition of LTC4-induced contraction in guinea pig parenchymal strip test, at a concentration of 100 uM; type: functional; outline: as §1
Cavia porcellus [10] = species: Cavia porcellus; test: Percent inhibition of LTC4-induced contraction in guinea pig parenchymal strip test, at a concentration of 19 uM; type: functional; outline: as §1
[11] = biological target: T1, Polyunsaturated fatty acid 5-lipoxygenase (Rattus norvegicus); test: Percent inhibition of rat neutrophil 5- Lipoxygenase (5-LO) at 100 uM
Outline: (§2)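 Approximately 2 × 10^6 glycogen-elicited rat neutrophils in buffer were incubated for 3 min with 4 μM [14C]arachidonic acid and 0.8 μM calcium ionophore A23187. Net 5-HETE was taken as the cell-containing control minus the buffer-only blank. […] Each assay was run in triplicate.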

Cavia porcellus [12] = species: Cavia porcellus; test: Percent inhibition of LTC4-induced contraction in guinea pig parenchymal strip test, at a concentration of 20 uM; type: functional; outline: as §1
[13] = biological target: T2, Polyunsaturated fatty acid 5-lipoxygenase; test: Inhibition of rat neutrophil 5- Lipoxygenase (5-LO),; conditions: read-out: I50; outline: as §2
Cavia porcellus [14] = species: Cavia porcellus; test: Percent inhibition of LTC4-induced contraction in guinea pig parenchymal strip test, at a concentration of 9 uM; type: functional; outline: as §1
Cavia porcellus [15] = species: Cavia porcellus; test: Percent inhibition of LTC4-induced contraction in guinea pig parenchymal strip test, at a concentration of 22 uM,; type: functional; outline: as §1
Cavia porcellus [16] = species: Cavia porcellus; test: Percent inhibition of LTC4-induced contraction in guinea pig parenchymal strip test, at a concentration of 8 uM; type: functional; outline: as §1

| IC50 [2] [µM] | SMILES | inhibition at 30 µM (Cavia porcellus [3]) [%] | other results |
| --- | --- | --- | --- |
| 30 | CCCCCC(O)c1cccc(OCc2cccc(C#N)n2)c1 (centres undefined) |  | inhibition at 10 µM (Cavia porcellus [1]): 36% |
| 10 | CCCCCC(OC)c1cccc(OCc2cccc(C(=O)OC)c2)c1 (centres undefined) | 22 |  |
| > 10 | CCCC/C=C\c1cccc(OCc2ccc3ccccc3n2)c1 |  | inhibition at 12 µM (Cavia porcellus [4]): 50% |
| 4 | CCCCCC(O)c1cccc(OCc2cccc(C=O)c2)c1 (centres undefined) |  |  |
| 3.2 | CCCCCC(O)c1cccc(OCc2ccc(C(=O)OC)cc2)c1 (centres undefined) |  | inhibition at 10 µM (Cavia porcellus [1]): 0% |
| 5 | CCCC/C=C(/C)c1ccccc1OCc1cccc(C(=O)OC)c1 | 7 |  |
| 22 | CCCCCC(NC)c1cccc(OCc2ccccc2)c1 (centres undefined) | 50 |  |
| 2.5 | CCCCCC(O)c1cccc(OCc2cccc(CC(=O)O)c2)c1 (centres undefined) |  | inhibition at 40 µM (Cavia porcellus [5]): 50% |
|  | CCCCC(O)c1cccc(OCc2ccccc2CO)c1 (centres undefined) |  | IC50 [6]: 4000 nM; inhibition at 15 µM (Cavia porcellus [7]): 50% |
| 1 | CCCCCC(C)(O)c1cccc(OCc2ccccc2)c1 (centres undefined) | 10 |  |
| 6.4 | CCCCCC(O)c1cccc(/C=C\c2ccccc2)c1 (centres undefined) | 5 |  |
|  | CCCCCC(=O)c1cccc(OCc2cccc(C#N)c2)c1 | -30 | IC50 [6]: 6000 nM |
|  | CCCCCC(O)c1cccc(OCc2ccc3ccccc3n2)c1 (centres undefined) [REV-5901] |  | inhibition at 3.6 µM (Cavia porcellus [8]): 50% |
| 1.2 | CCCCCC(O)c1cccc(Oc2ccccc2)c1 (centres undefined) | 50 |  |
| 36 | CCCCCC(O)c1cccc(OCc2cccc(CN)c2)c1 (centres undefined) | 0 |  |
| 4.5 | CCCCCC(O)c1cccc(/C=C/c2ccccc2)c1 (centres undefined) | 12 |  |
| 2 | CCCCCC(=O)c1cccc(OCc2ccccc2)c1 |  | inhibition at 100 µM (Cavia porcellus [9]): 50% |
| 10 | CCCCC(O)c1cccc(OCc2ccccc2C(=O)O)c1 (centres undefined) |  | inhibition at 19 µM (Cavia porcellus [10]): 50% |
| 5 | CCCCCC(O)c1cccc(OCc2ccc3ccccc3c2)c1 (centres undefined) | 10 |  |

| IC50 [2] [µM] | SMILES | inhibition at 30 µM (Cavia porcellus [3]) [%] | other results |
| --- | --- | --- | --- |
| 2.7 | CCCCCC(O)c1cccc(OCc2ccccc2)c1 (centres undefined) |  | inhibition at 100 µM (Cavia porcellus [9]): 10% |
|  | CCCCCC(O)c1cccc(OCc2cccc(C(F)(F)F)c2)c1 (centres undefined) | 10 | IC50 [6]: 4000 nM |
| 2.5 | CCCCC(C)(C)C(O)c1cccc(OCc2ccccc2)c1 (centres undefined) |  |  |
| 14 | CCCCC(OC1CCCCO1)c1cccc(OCc2ccccc2C(=O)OC)c1 (centres undefined) |  |  |
| 0.6 | CCCCCC(=O)c1cccc(OCc2cccc(C(N)=O)c2)c1 | 5 |  |
|  | CCCCCC(O)c1cccc(O)c1 (centres undefined) |  | inhibition [11]: 43% |
| 0.35 | CCCCCC(O)c1cccc(Oc2ccc3ccccc3n2)c1 (centres undefined) | 26 |  |
| > 100 | CCCCCC(=O)c1cccc(/C=C/c2ccccc2)c1 | 0 |  |
| 21 | CCCCCC(O)c1cccc(OCc2ccc(C(=O)O)cc2)c1 (centres undefined) | 22 |  |
| 30 | CCCCCC(O)c1cccc(OCc2ccccc2C(=O)O)c1 (centres undefined) |  | inhibition at 20 µM (Cavia porcellus [12]): 50% |
| 5 | CCCCCC(OC(C)=O)c1cccc(OCc2cccc(C(=O)OC)c2)c1 (centres undefined) | 5 |  |
|  | CCCCCC(O)c1cccc(OCc2cccc(C(=O)O)n2)c1 (centres undefined) | 50 | IC50 [13]: 5 µM |
| 2.7 | CCCCCC(O)c1cccc(OCc2cccnc2)c1 (centres undefined) |  | inhibition at 9 µM (Cavia porcellus [14]): 50% |
|  | CCCCCC(=O)c1cccc(OCc2ccc3ccccc3n2)c1 |  | inhibition at 20 µM (Cavia porcellus [12]): 50%; IC50 [6]: 370 nM |
|  | CCCCCC(O)c1cccc(OCc2cccc(C(=O)O)c2)c1 (centres undefined) | 30 | IC50 [13]: 20.5 µM |
| 6.7 | CCCCCC(O)c1cccc(COc2ccccc2)c1 (centres undefined) | 19 |  |
| 0.5 | CCCCCC(O)c1cccc(OCc2ccccn2)c1 (centres undefined) | 37 |  |
| 2.7 | CCCCCC(O)c1cccc(OCc2ccncc2)c1 (centres undefined) |  | inhibition at 100 µM (Cavia porcellus [9]): 50% |
| 23 | CCCCCC(OC1CCCCO1)c1cccc(OCc2cccc(C(=O)OC)c2)c1 (centres undefined) | 0 |  |

| IC50 [2] [µM] | SMILES | inhibition at 30 µM (Cavia porcellus [3]) [%] | other results |
| --- | --- | --- | --- |
|  | CCCCCC(O)c1cccc(OCc2cccc(C(=O)OC)n2)c1 (centres undefined) |  | IC50 [6]: 1900 nM |
| 2.4 | CCCCC(C)(C)C(C)(O)c1cccc(OCc2ccccc2)c1 (centres undefined) | 10 |  |
| 17 | CCCCCC(O)c1cccc(OCc2cccc(C#N)c2)c1 (centres undefined) |  | inhibition at 10 µM (Cavia porcellus [1]): 3% |
| 3.2 | CCCCCC(O)c1ccccc1OCc1cccc(C(=O)OC)c1 (centres undefined) |  | inhibition at 20 µM (Cavia porcellus [12]): 50% |
|  | CCCCC(C)(C)C(O)c1cccc(OCc2cccc(C(=O)OC)c2)c1 (centres undefined) | 0 | IC50 [6]: 2000 nM |
|  | CCCCCC(O)c1cccc(OCc2cccc(C(=O)OC)c2)c1 (centres undefined) | 20 | IC50 [13]: 1 µM |
| 45 | CCCCCC(=O)c1cccc(/C=C\c2ccccc2)c1 | -20 |  |
| > 100 | CCCC/C=C/c1ccc(OCc2cccc(C(=O)OC)c2)cc1 | 26 |  |
|  | CCCCC[C@H](O)/C=C/C=C\C/C=C\C/C=C\CCCC(=O)O [ICOMUCRET] |  | IC50 [6]: 1450 nM |
|  | CCCCCC(C)(O)c1cccc(OCc2ccccn2)c1 (centres undefined) |  | IC50 [6]: 430 nM; inhibition at 22 µM (Cavia porcellus [15]): 50% |
| 5.8 | CCCCCC(O)c1cccc(OCc2cccc(CC(=O)OC)c2)c1 (centres undefined) | 19 |  |
|  | CCCCCC(C)(O)c1cccc(OCc2ccc3ccccc3n2)c1 (centres undefined) |  | inhibition at 8 µM (Cavia porcellus [16]): 50%; IC50 [6]: 130 nM |
| 4.8 | CCCCCC(O)c1cccc(OCc2ccc(OCC(=O)OC)cc2)c1 (centres undefined) |  |  |
| 2.5 | CCCCC(O)c1cccc(OCc2ccccc2C(=O)OC)c1 (centres undefined) | 35 |  |
|  | CCCCC(C)(C)C(=O)c1cccc(OCc2ccccc2)c1 | 11 | IC50 [13]: 7.5 µM |
| 3 | CCCCC(C)C(O)c1cccc(OCc2ccccc2)c1 (centres undefined) | 0 |  |
| 2 | CCCCCC(O)c1cccc(OCc2cccc(C(N)=O)c2)c1 (centres undefined) |  | inhibition at 10 µM (Cavia porcellus [1]): 0% |
| 0.6 | CCCCCC(O)c1cccc(OCc2ccccc2C(=O)OC)c1 (centres undefined) | 23 |  |
